Source: PubChem BioAssay AID489030 (Sanford-Burnham Center for Chemical Genomics, 2010)
Hit rate of the full screen: of about 330,000 compounds, about 2,400 (0.73%) were called active. Shown is part of a subset that was picked to be rich in actives. Values without a mark were called inactive. How the source made its calls: active means inhibition of at least 40% at 20 µM; inactive means the rest.

target: Apoptotic protease-activating factor 1 (Homo sapiens) (UniProt O14727); assay: inhibitors of human Apaf-1 apoptosome, primary screen, biochemical, DEVD-Rh110 fluorescence, uHTS (AID 489030); settings: reconstituted apoptosome caspase-3 activity, at 20 µM, active compounds read high;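 further: plate controls were DMSO wells for no effect and DEVD-CHO caspase inhibitor wells for full effect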
Sequence (O14727 whole entry, looked up): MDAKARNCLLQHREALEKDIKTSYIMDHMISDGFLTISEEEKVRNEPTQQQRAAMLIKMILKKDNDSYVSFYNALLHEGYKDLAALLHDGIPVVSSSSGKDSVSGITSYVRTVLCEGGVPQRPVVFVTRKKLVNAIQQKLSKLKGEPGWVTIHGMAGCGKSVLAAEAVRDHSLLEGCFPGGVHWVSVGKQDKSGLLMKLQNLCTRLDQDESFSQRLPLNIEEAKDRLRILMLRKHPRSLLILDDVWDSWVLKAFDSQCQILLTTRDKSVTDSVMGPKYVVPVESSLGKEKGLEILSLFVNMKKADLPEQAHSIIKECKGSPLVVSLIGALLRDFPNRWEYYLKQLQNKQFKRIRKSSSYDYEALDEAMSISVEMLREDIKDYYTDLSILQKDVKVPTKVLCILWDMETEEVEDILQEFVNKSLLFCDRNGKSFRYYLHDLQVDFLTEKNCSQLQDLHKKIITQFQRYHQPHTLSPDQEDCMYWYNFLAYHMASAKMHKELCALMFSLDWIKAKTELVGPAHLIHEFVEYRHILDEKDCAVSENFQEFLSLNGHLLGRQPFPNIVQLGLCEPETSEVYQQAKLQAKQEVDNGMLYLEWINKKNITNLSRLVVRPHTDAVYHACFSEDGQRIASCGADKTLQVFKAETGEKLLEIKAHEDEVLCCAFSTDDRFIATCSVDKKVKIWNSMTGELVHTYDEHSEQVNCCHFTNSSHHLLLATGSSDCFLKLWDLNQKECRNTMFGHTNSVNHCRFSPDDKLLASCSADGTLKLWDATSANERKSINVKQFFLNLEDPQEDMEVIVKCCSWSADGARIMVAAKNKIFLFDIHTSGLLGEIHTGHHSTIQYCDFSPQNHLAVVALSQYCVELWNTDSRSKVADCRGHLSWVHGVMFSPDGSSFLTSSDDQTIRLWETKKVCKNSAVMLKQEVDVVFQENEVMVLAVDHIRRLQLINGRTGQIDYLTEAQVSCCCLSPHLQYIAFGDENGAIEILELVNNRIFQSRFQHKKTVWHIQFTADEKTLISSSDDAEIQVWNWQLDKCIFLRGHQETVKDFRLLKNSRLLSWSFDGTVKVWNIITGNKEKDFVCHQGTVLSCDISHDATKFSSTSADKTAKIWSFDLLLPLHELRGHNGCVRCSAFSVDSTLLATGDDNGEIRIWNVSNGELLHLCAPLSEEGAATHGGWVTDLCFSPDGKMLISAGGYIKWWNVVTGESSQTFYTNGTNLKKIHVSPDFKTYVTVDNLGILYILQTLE
Procedure, shortened: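 Medium: Hepes buffer, pH 7.5 / System: biochemical Apaf-1 apoptosome reconstitution / Measured by: Rh110 fluorescence, excitation 480 nm, emission 540 nm / Times: compound with Apaf-1, dATP, procaspase-3 30 min, then 50 min reaction, room temperature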

Row | Structure (SMILES) | inhibition
1 | Cc1nn2c(NCCN(C)C)c3c(nc2c1-c1ccccc1)CCC3 | 1.66%
2 | CC(C)Cc1nnc(NC(=O)CCNC(=O)c2ccccc2Cl)s1 | 12%
3 | Cc1ccc(C(=O)N/N=C\c2cc(Br)c(Br)o2)cn1 | 75.4% (active)
4 | CCCCN(CC)CCNC(=O)c1[nH]c(C)c(C(C)=O)c1C | 2.1%
5 | COC1=C(N2CCOCC2)C(=O)c2ccccc2C1=O | 65.8% (active)
6 | Cc1cc(OCc2cc(C(=O)NCc3cc(C(C)C)no3)no2)cc(C)c1Cl | 17.4%
7 | CCCCn1c(N)c(N(CCC(C)C)C(=O)c2ccc([N+](=O)[O-])o2)c(=O)[nH]c1=O | 5.92%
8 | CC1CCN(C(=O)COC(=O)c2cc(S(=O)(=O)N3CCOCC3)ccc2Cl)CC1 | 3.82%
9 | CCN(CC)CCCSc1nc2ccccc2s1 | -0.516%
10 | O=C(/C=C/c1ccc([N+](=O)[O-])cc1)NCCSCc1ccco1 | -3.53%
11 | CCOc1ccc(N=C2NC(=O)S/C2=C\c2ccc(O)cc2)cc1 | -72%
12 | CC(Oc1ccc(Cl)cc1)c1ccnn1S(C)(=O)=O (stereo not given) | 0.147%
13 | COc1ccc(/C=C2/C(=O)N(c3ccccc3)N=C2C)c(OC)c1 | 80.1% (active)
14 | C/C(=N\NC(=O)CNc1cccc2ccccc12)c1ccc(Br)s1 | 90.2% (active)
15 | COc1ccc(CCN2CC(C(=O)NCCN3CCNC3=O)CCC2=O)cc1 (stereo not given) | 0.96%
16 | C#CCOCCOCCOCCNc1nc(N2CCN(C(=O)C([C@@H](C)O)n3cc([C@@H](N)CCCCN)nn3)CC2)nc(N2CCN(C(=O)[C@H](CCCCN)n3cc(CN)nn3)CC2)n1 (stereo not given in full) | 42.2% (active)
17 | Cc1nn(C)c(C)c1NS(=O)(=O)c1ccc(OC(F)(F)F)cc1 | -0.237%
18 | COc1ccc(-c2sc3ccccc3c2-c2ccc(OCCN3CCOCC3)cc2)cc1 | 15.7%
19 | O=C(CN1CCCCCC1)Nc1c(Cl)cc(Cl)cc1Cl | -0.605%
20 | Cc1noc(C)c1S(=O)(=O)N(C)C[C@H]1Oc2ccc(NC(=O)C3CCCCC3)cc2C(=O)N([C@H](C)CO)C[C@@H]1C | 1.34%
21 | Cc1nn2cc(-c3ccc(Cl)cc3)cnc2c1Br | -6.41%
22 | Cc1ccc2c(c1)C1CN(C)CCC1N2C(=S)Nc1ccc(OC(F)F)cc1 (stereo not given) | -7.03%
23 | CCCN1CCn2c3c(c4cc(Br)ccc42)CCCC31 (stereo not given) | 12.8%

Row | Structure (SMILES) | inhibition
24 | CN1CCN(/N=C2/C(=O)Nc3ccc([N+](=O)[O-])cc32)CC1 | -6.13%
25 | CCN1C[C@@H]2[C@@H]3C(=O)N(Cc4ccccc4)C(=O)[C@@H]3[C@](Cc3ccccc3)(C(=O)OC)N2C1=NC1CCCCC1 | 41.2% (active)
26 | CN1C(=O)/C(=C/c2ccco2)SC1=Nc1cccc(C(=O)O)c1 | 20%
27 | Cn1nnnc1SCC(=O)Nc1cccc(S(=O)(=O)N2CCCCC2)c1 | 7.72%
28 | Cc1cccc(/C=N/NC(=O)CNc2cccc3ccccc23)n1 | 8.96%
29 | CCCCc1nc2cc(C(=O)N3CCCCC3CCO)ccc2o1 (stereo not given) | 5.2%
30 | CCC(=O)Nc1ccc2nn(-c3ccc(F)cc3)nc2c1 | 17.5%
31 | O=C(NN1C(=O)C2C3C=CC(C4CC34)C2C1=O)c1ccc(Cl)cc1 (stereo not given) | 5.04%
32 | CN(CC(=O)Nc1ccc(F)cc1)C(=O)c1ccc(-c2ccc(Cl)cc2)o1 | 22%
33 | O=C(CN1CCOCC1)N/N=C/c1ccc(-c2ccc(Br)cc2)o1 | -12%
34 | CCN(CC(=O)NCc1cccs1)C(=O)c1ccccc1F | -6.38%
35 | O=C1NC(c2ccc(-c3ccccc3[N+](=O)[O-])o2)C(C(=O)c2ccc(Cl)cc2)C(O)(C(F)(F)F)N1 (stereo not given) | 36.8%
36 | COc1ccc(N(CCC(=O)NCCc2ccccc2)S(=O)(=O)c2ccc(C)cc2C)cc1 | 54.9% (active)
37 | COc1ccc(OCCNC(=O)c2cc(C3CC3)nc3c2cnn3C(C)C)cc1 | 15%
38 | Cc1cc(C)c(C(N)=O)c(Cl)n1 | -5.56%
39 | C=CCC[C@H](Cc1ccc(F)cc1)C(=O)OC[C@@H](Cc1c[nH]c2ccccc12)NC(=O)[C@H](CC=C)CC(=O)N[C@H](CO)Cc1ccccc1 | 1.18%
40 | O=[N+]([O-])c1c(NCCO)cc(Sc2nc3ccccc3s2)c2nonc12 | 90.7% (active)
41 | CCOC(=O)c1ccc2c(c1)nc(SCC(=O)NC(C)C)n2CC | -14.5%
42 | Oc1cc(O)c2c(c1)OC(c1ccc(O)c(O)c1)C(O)C2 (stereo not given) | -2.63%
43 | O=C(CCNS(=O)(=O)c1ccccc1)NCCSc1ccc(Br)cc1 | 58.6% (active)
44 | COc1ccc(NC(=O)c2cccc3c2C(=O)N(CC2CCCO2)C3)cc1OC (stereo not given) | 2.96%
45 | Cc1ccc(S(=O)(=O)N2CCN(c3ccccc3)CC2)cc1C | 14.9%
